Data: PMC12004261 (RSC Medicinal Chemistry, 2025)
Entries after “also recorded” stand apart in the source; their conditions may differ.

What was measured:
[1] = molecular target: AD brain tissue homogenates; test: Saturation binding assay of [^3H]M503-1619 in AD brain tissue homogenates; parameters: species or system human; conditions: AD tissue (n = 4), mean ± SD
How it was run: (§1)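 Frozen brain homogenate in pH 7.0 PBS, diluted to a final 100 μg tissue per mL. Contained ~1 nM tritiated test compound plus 0.2–1000 nM unlabelled compound and 0.25% DMSO (final). Incubated 60 min at room temperature, GF/B filtration, three PBS washes, scintillation counting after standing overnight. Nondisplaceable binding set with ~1 μM unlabelled compound; bound corrected for diluted specific activity. KD from Scatchard slope, Bmax from x-intercept; at least triplicate.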

[2] = Radiometabolite study of venous blood plasma; type: in vivo, rhesus monkey; conditions: 7.5 min post-injection
How it was run: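 Plasma from a 26-year-old male rhesus macaque was sampled during a PET scan after IV injection of 105 MBq of the 11C-labelled test compound. The animal was anaesthetised with ketamine/dexmedetomidine and maintained on isoflurane. Venous blood was spun 5 min at 3000g and the plasma deproteinised with acetonitrile 1:1. Reverse-phase C18 HPLC used 65% 0.1 M ammonium formate/35% acetonitrile at 1.2 mL min−1. An in-line radio-detector measured parent fraction by standard retention time.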

[3] = molecular target: PSP brain tissue homogenates (Homo sapiens, UniProt P10636); test: Saturation binding assay of [^3H]M503-1619 in PSP brain tissue homogenates
How it was run: as §1

Brain PET imaging study = type: in vivo, cynomolgus macaque; conditions: cynomolgus monkey
How it was run: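 Male cynomolgus macaque (8.5 kg), ketamine 10–20 mg kg−1 induction, kept on 40% N2O/60% O2 with 1.0–1.5% isoflurane. After a positioning scan and a 45 min transmission scan for attenuation, ~350 MBq of the 11C-labelled test compound was given by limb-vein catheter. Two-hour dynamic scan, filtered back projection with corrections, co-registration to a monkey MRI template, whole-brain VOI. SUV normalised to body weight and injected dose.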

[4] = molecular target: CBD brain tissue homogenates (Homo sapiens, UniProt P10636); test: Saturation binding assay of [^3H]M503-1619 in CBD brain tissue homogenates
How it was run: as §1

[5] = molecular target: α-Syn (Lewy bodies in PD, GCIs in MSA) (Homo sapiens, UniProt P37840); test: Nuclear emulsion; type: binding; conditions: 5 nM and 15 nM, listed as [^3H]M503-1619
How it was run: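 Fresh-frozen PD and MSA cryosections (16 μm) were quenched for lipofuscin with TrueBlack in 70% EtOH and immunostained for pS129 α-Syn. Sections were incubated with 5 or 15 nM tritiated test compound in 30 mM Tris–HCl pH 7.4 for 2 h at 37 °C, then given graded Tris/ethanol washes. Emulsion-dipped slides were exposed 4 days in the dark and developed. Silver grains were imaged by brightfield alongside fluorescence.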

[6] = molecular target: PD brain tissue homogenates (Homo sapiens, UniProt P37840); test: Saturation binding assay of [^3H]M503-1619 in PD brain tissue homogenates
How it was run: as §1

[7] = Total-body PET imaging study; type: in vivo, rhesus macaque; conditions: rhesus monkey
synthetic α-Syn fibrils = synthetic α-Syn fibrils (Homo sapiens, UniProt P37840); test: Saturation binding assay of [^3H]M503-1619 in α-Syn fibrils

PSP brain tissue homogenates, sequence (P10636 561-698 limits assumed): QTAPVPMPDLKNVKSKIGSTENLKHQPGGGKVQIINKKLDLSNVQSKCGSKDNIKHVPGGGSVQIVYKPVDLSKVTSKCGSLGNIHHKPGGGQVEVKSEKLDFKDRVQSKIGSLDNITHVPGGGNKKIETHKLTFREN
CBD brain tissue homogenates, sequence (P10636 561-708 limits assumed): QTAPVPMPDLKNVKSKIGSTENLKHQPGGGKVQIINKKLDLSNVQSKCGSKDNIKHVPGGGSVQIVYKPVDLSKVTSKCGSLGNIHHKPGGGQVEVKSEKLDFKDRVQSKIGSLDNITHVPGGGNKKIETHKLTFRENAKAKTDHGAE

In the case of COc1ccc(NC(=O)c2cnc(N3CCN(c4ccccn4)CC3)nc2N)cc1 [M503-1619, 4-Amino-N-(4-methoxyphenyl)-2-(4-(pyridin-2-yl)piperazin-1-yl)pyrimidine-5-carboxamide], the Kd [1] is reported as 37 ± 2 nM, the “Parent (%)” value [2] is reported as 57% and the Kd [3] is reported as 55 ± 3 nM. The “Bmax” value ([3]; PSP tissue (n = 4)) was 399 ± 24 nM, the “Time of peak uptake of the whole brain” value (Brain PET imaging study) was 2 to 3 min and the “Whole brain peak to 60 min ratio” value (Brain PET imaging study) was 3.2. For the same molecule, the “Peak uptake of the whole brain, standardized uptake value (SUV)” value (Brain PET imaging study; whole brain) was 2.3, the Kd [4] was 94 ± 13 nM and the “Bmax” value ([4]; CBD tissue (n = 3)) was 540 ± 130 nM. The “High-resolution autoradiography: binding to GCIs” value ([5]; MSA brain tissue sections) was “not to GCIs present in MSA; also recorded: not on GCIs in MSA brain”, the “High-resolution autoradiography: binding to Lewy bodies” value ([5]; PD brain tissue sections) was “target engagement of [^3H]M503-1619 to Lewy bodies in PD brain; also recorded: accumulation of silver grains on Lewy bodies in PD” and the Kd [6] was 2.5 ± 0.3 nM. The “Bmax” value ([6]; PD tissue (n = 4)) was 59 ± 10 nM, the Selectivity vs. tau ([6]; α-Syn vs. tau) was 10–20 fold and the “Time of peak uptake of the whole brain” value [7] was 2 to 3 min. The “Whole brain peak to 60 min ratio” value [7] was 3.2, the “Peak uptake of the whole brain, standardized uptake value (SUV)” value ([7]; whole brain) was 2.5 and the Kd (synthetic α-Syn fibrils) was 4.4 ± 1 nM. For the same molecule, the “Bmax” value (synthetic α-Syn fibrils; α-Syn fibrils (n = 4)) was 1156 ± 112 nM.
